Assay results of several laboratories.
Each line is one published result; the experiments were not run side by side.
Target: Membrane-associated tyrosine- and threonine-specific cdc2-inhibitory kinase (PKMYT1, Homo sapiens, UniProt Q99640)
Residues used in one study (Q99640 1-499): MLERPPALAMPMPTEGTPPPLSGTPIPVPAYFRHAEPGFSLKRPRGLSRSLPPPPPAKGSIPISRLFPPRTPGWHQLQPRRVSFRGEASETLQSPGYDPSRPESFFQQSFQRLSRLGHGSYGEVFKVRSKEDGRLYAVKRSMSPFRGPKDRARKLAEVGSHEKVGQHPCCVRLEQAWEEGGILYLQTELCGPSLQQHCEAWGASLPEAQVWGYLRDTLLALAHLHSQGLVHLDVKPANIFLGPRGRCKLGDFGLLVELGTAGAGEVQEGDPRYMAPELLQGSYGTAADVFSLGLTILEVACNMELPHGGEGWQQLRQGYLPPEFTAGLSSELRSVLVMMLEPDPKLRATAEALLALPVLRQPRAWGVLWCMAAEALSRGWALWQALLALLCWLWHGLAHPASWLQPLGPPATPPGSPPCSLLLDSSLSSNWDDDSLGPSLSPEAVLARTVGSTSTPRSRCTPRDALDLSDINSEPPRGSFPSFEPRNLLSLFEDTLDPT

| SMILES | assay | setting | remaining binding |
| --- | --- | --- | --- |
| O=C(c1ccc(Nc2nccc(-c3cc4ccccc4s3)n2)cc1)N1CCC(N2CCCC2)CC1 | binding, competition with immobilised ligand | 1 µM | 70% |
| Cn1nc(C(F)(F)F)cc1-c1cnc(N2CCc3cc(S(=O)(=O)Nc4c(F)cc(Cl)cc4F)cc(N4CCCC4=O)c32)nc1 | cell-free assay, competition with immobilised ligand | 1 µM | 93% |
| N[C@H]1CCN(c2nccc(-c3cnn4ncccc34)n2)C1 | binding | 1 µM | 91% |
| COc1cnc(Nc2cccc(S(N)(=O)=O)c2)nc1N1CCN(c2ccccc2)C(=O)C1 | binding, competition with immobilised ligand | 1 µM | 86% |
| Cc1cnn2ncc(-c3ccnc(N(C)C)n3)c2c1 | binding | 1 µM | 100% |
| CCN1CCN(Cc2ccc(C(=O)Nc3ccc(C)c(Oc4ccc5c(c4)CC(=O)N5)c3)cc2C(F)(F)F)CC1 | binding, competition with immobilised ligand | 1 µM | 70% |
| CCC(=O)N[C@@H]1CC[C@H](C(=O)N(C)c2ccc(-c3nc4ccccc4o3)cc2)C1 | cell-free assay, competition with immobilised ligand | 1 µM | 100% |
| CN(C)c1nccc(-c2cnn3ncccc23)n1 | binding | 1 µM | 100% |
| COc1cnc(Nc2cccc(S(N)(=O)=O)c2)nc1N1CCN(c2ccccc2)CC1 | binding, competition with immobilised ligand | 1 µM | 89% |
| CN(C)c1ncc(F)c(-c2cnn3ncccc23)n1 | binding | 1 µM | 97% |
| O=C(c1ccc(Nc2ncc(Cl)c(-c3ccc(Cl)s3)n2)cc1)N1CCC(N2CCCC2)CC1 | binding, competition with immobilised ligand | 1 µM | 100% |
| CS(=O)(=O)N1CCCC(NC(=O)[C@H](CCC2CCCCC2)NC(=O)c2ccc(CNC(=O)c3cnc4ccccn34)cc2)C1 (some centres unmarked) | cell-free assay, competition with immobilised ligand | 0.1 µM | 100% |
| CC1CCCN1c1nccc(-c2cnn3ncccc23)n1 (centres unmarked) | binding | 1 µM | 97% |
| O=C(NCCCN1CCOCC1)c1ccc(Nc2nccc(-c3cc4ccccc4s3)n2)cc1 | binding, competition with immobilised ligand | 1 µM | 84% |
| CC(=O)c1c(NS(C)(=O)=O)c2cc(-c3ccc(Cl)cc3)c(-c3ccc(Cl)cc3Cl)nc2n(C)c1=O | cell-free assay, competition with immobilised ligand | 1 µM | 99% |
| F[C@@H]1CCN(c2nccc(-c3cnn4ncccc34)n2)C1 | binding | 1 µM | 100% |
| CN1CCN(c2cnc3c(C4CCN(C(=O)c5ccc(OC(F)(F)F)cc5N)CC4)ncnc3c2)CC1 | cell-free assay, competition with immobilised ligand | 1 µM | 100% |
| COc1ncc2cc3ccccc3nc2c1C#N | cell-free assay, competition with immobilised ligand | 5 µM | 100% |
| NS(=O)(=O)c1cc(NC(=O)Cc2ccccc2)ccc1Oc1cccc(Cl)c1 | cell-free assay, competition with immobilised ligand | 1 µM | 96% |
| O=C(NCC1CCOCC1)c1n[nH]cc1NC(=O)c1c(F)cccc1F | binding, competition with immobilised ligand | 1 µM | 72% |
